SR-BI DiI inh: inhibitors of mouse SR-BI mediated HDL lipid uptake; AID 488896; ldlA[mSR-BI] CHO cells, DiI-HDL uptake fluorescence, 3 h; 0.96% of 320,000 active; inhibition, % at 12.5 µM; Q61009;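 active = mean replicate inhibition of at least 70% and a set share of replicates each scoring 70 or more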;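 also: 0% = median of neutral control wells and 100% = median of positive control wells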
Target sequence (Q61009 whole entry, looked up): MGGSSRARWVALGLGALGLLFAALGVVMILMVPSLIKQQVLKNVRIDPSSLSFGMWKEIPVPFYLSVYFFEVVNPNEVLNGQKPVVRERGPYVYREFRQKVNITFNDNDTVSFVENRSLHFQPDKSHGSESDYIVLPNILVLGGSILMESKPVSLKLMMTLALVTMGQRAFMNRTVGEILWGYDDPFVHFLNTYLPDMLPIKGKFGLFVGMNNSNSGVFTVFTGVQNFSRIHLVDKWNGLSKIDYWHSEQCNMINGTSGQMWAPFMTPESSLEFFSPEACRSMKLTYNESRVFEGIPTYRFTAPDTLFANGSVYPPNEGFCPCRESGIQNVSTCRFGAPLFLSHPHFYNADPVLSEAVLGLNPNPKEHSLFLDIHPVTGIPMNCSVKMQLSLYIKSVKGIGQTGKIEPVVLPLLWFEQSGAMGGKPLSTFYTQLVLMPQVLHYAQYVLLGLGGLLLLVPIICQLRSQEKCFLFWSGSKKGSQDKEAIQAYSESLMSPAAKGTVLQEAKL
CAL PDZ FP-1: CAL PDZ (human) peptide binding inhibition. Q9HD26. purified CAL PDZ, TMR-peptide fluorescence polarization, 1 h. 0.92% of 300,000 active. inhibition, % at 24.9 µM;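 active = mean inhibition of at least 30% with at least half of replicates also reaching 30%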;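 also: 0% = DMSO neutral control and 100% = excess unlabeled competitor peptide PRC23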
CAL PDZ FP-2: human CAL PDZ-peptide interaction inhibition; Q9HD26; purified CAL PDZ, TMR-peptide fluorescence polarization, 1 h; inhibition, % at 20 µM; 0.02% of 330,000 active; AID 504414;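 active = highest replicate inhibition of at least 40%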;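 also: plate controls were DMSO neutral control wells for no effect and unlabeled competitor peptide control wells for full effect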
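material = purified tagged CAL PDZ domain construct (CerCALP) | buffer or medium = sodium phosphate/NaCl buffer pH 7.4 with TCEP, IgG, Thesit | reagent = TMR-labelled reporter peptide T*-PRC34 bound in PDZ groove | incubation = 1 h room-temperature incubation prior to read | measured by = fluorescence polarization (mP) | evaluation = percent inhibition from loss of millipolarization | control set = unlabelled peptide and DMSO controls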
ATG4B inh: blocks human ATG4B protease cleavage of LC3 substrate; Q9Y4P1; ATG4B cleavage of LC3-PLA2, NBD-HPC fluorescence, 1 h; inhibition, % at 8.33 µM; 0.51% of 340,000 active; in the data active = inhibition above about 40%
SR-BI DiI-HDL act: enhances SR-BI lipid uptake from DiI-HDL | CHO ldlA[mSR-BI] cells, DiI-HDL uptake fluorescence, 3 h; 100 = double the neutral-control signal | activation, % at 12.5 µM | 0.096% of 320,000 active;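 active = mean replicate activation of at least 60% and every replicate at or above 60%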;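 also: 0% = median plate neutral-control signal and 100% = twice that signal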
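Test system: SR-BI-overexpressing, LDLR-lacking CHO cells. Measured by: DiI fluorescence, bottom read. Medium: Ham's F12 with 0.5% BSA, HEPES 25 mM, pH 7.4. Timing: 3 h uptake period with compound, 37 °C.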
* marks the source's active call; other numbers are inactive results; . = no result shown. This is a sample that favours compounds with a hit; in the whole collection about 2.3% have one here.

SMILES	SR-BI DiI inh	CAL PDZ FP-1	CAL PDZ FP-2	ATG4B inh	SR-BI DiI-HDL act
O=c1c2ccccc2nnn1-c1ccccc1	-356	-4	-2	9	356*
C/C(=N\NC(=O)c1ccccc1O)c1c(O)cc(C)oc1=O	101*	.	-4	4	-101
CCOC(=O)/C(=C/c1ccc(OC(F)F)cc1)C1=Nn2c(nnc2-c2ccc(Cl)cc2)SC1	39	-2	-2	-2	-39
COC(=O)c1ccc(CN2C(=O)c3ccccc3S2(=O)=O)cc1	-9	55*	.	4	9
CCOC(=O)c1[nH]c2ccc(OC)cc2c1NC(=S)N1CCN(c2cccc(C)c2C)CC1	73*	-4	2	-3	-73
Cc1c(C(=O)Nc2cccc([N+](=O)[O-])c2)csc1-c1ccccc1	89*	0	-1	-2	-89
Cn1ncc(=S)[nH]c1=S	-23	85*	0	-7	23
CC(=O)c1cn(C2OC(CO)C3OC(C)(C)OC32)c(=O)n(C)c1=O (stereo not given)	.	.	.	-5	.
COC(=O)/C=C1/SC(=NC(=O)c2cccc([N+](=O)[O-])c2)NC1=O	-13	-1	-2	15	13
Cc1ccccc1-n1c(SCC(=O)N2CCOCC2)nc(O)c(Cc2ccccc2)c1=O	-6	-2	-3	-1	6
O=C(NC1CCCC1)C(c1ccccn1)N(Cc1ccc(F)cc1)C(=O)c1csnn1 (stereo not given)	-9	51*	-1	-8	9
COc1ccc(-c2cc(C(F)(F)F)c3c(N)c(C(=O)NCCSC)sc3n2)cc1	62	0	0	-3	-62
Cc1c(C)c(C)c(C(=O)c2ccc(NC(=O)c3ccccc3C(=O)O)cc2)c(C)c1C	-3	-3	-1	94*	3
COc1ccc([N+](=O)[O-])cc1NC(=O)c1cn(-c2ccc(Cl)cc2)c(=O)c2ccccc12	74*	-2	0	9	-74
COc1cccc(/C=C/C2=CC(C)(C)NC(=S)N2)c1	78*	-2	0	-2	-78
C/C(=N\Nc1ncc(Br)cn1)c1cccc([N+](=O)[O-])c1	-12	-5	-4	-3	12
COc1ccc(CNC(=S)NC2CCCCC2)cc1	8	0	-1	0	-8
COc1ccc(NS(=O)(=O)c2cccc(C(=O)NNC(=O)CNC(=O)c3cccc(C)c3)c2)cc1	-9	6	-2	-17	9
O=C/C=C/c1c(-c2ccccc2)cc2oc3ccccc3cc1-2	100*	-3	.	4	-100
O=C(N/N=C/c1c(O)ccc2ccccc12)c1cccc(C(F)(F)F)c1	137*	0	0	8	-137
Cc1ccc(-c2cc(C(=O)N/N=C/c3c[nH]c4ccccc34)n[nH]2)o1	16	-1	-3	-25	-16
CCOC(=O)/C(=N\Nc1ccc(C(C)=O)cc1)c1csc(Nc2ccccc2)n1	51	-1	1	-16	-51
N#Cc1cccc2c1-c1ccccc1/C2=N/NC(N)=S	49	56*	0	-9	-49
Cc1ccc(C2CC(c3cccs3)=NN2C(=O)CCl)cc1 (stereo not given)	.	91*	.	4	.
CC(C)c1ccc(Oc2cccc3c2S(=O)(=O)N(C2CCCC2)CC(COCc2ccccc2)O3)cc1 (stereo not given)	56	7	-1	3	-56
CCOC(=O)C1CCCN(S(=O)(=O)c2ccc(C)cc2)C1 (stereo not given)	5	-3	-1	16	-5
Cc1c(NC(=O)CSc2ccccc2C(=O)Nc2cccnc2)c(=O)n(-c2ccccc2)n1C	-21	83*	-2	1	21
Cc1ccc(C)c(S(=O)(=O)N2CCCC2CNC(=O)C(=O)NCc2ccccn2)c1 (stereo not given)	4	.	-1	-1	-4
O=C(NC(=S)NC(CO)Cc1ccccc1)c1ccc(F)cc1 (stereo not given)	-30	0	0	-11	30
C/C(=N/NC(=O)Cc1cc(=O)[nH][nH]1)c1ccc([N+](=O)[O-])cc1	2	36*	-2	6	-2
